Measured values reported in ChEMBL document CHEMBL1221221, “Discovering chemical modifiers of oncogene-regulated hematopoietic differentiation” (Nat Chem Biol, 2009).
Calls of active or inactive are those of the source. No cut-off for these calls is given here.

What was measured:
Danio rerio [1] = species: Danio rerio; experiment: Inhibition of AML1-ETO protein translation in heterozygous transgenic zebrafish assessed as suppression of phenotype appearance; type: functional, organism-based
Procedure, shortened: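 Heterozygous Tg(hsp:AML1-ETO) embryos were dechorionated with pronase at 12−16 hpf and kept in E3 buffer, five per well. Compound was added at 20 μM final. One hour later, AE expression was induced by heat shock at 40 °C for 1 h, followed by 90 min at 28.5 °C. Embryos were then fixed and gata1 in situ hybridization was scored in the posterior blood islands.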

Danio rerio [2] = species: Danio rerio; experiment: Inhibition of Hsp70 expression in heterozygous transgenic zebrafish embryo at 0.15 uM by Western blot analysis; type: functional, organism-based
Procedure, shortened: (§1)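 Heterozygous Tg(hsp:AML1-ETO) embryos, bred from homozygous transgenic × wild-type crosses, were heat-treated at 39−40 °C for 1 h to induce AE. Lysates were Western blotted with anti-AML1 antibody for AE and also probed for Hsp70, with Akt as the loading reference. Controls were DMSO vehicle, heat-treated wild-type embryos, and unheated transgenic embryos.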

Danio rerio [3] = species: Danio rerio; experiment: Inhibition of Hsp70 expression in heterozygous transgenic zebrafish embryo at 0.5 uM by Western blot analysis; type: functional, organism-based
Procedure, shortened: (§2)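 Heterozygous Tg(hsp:AML1-ETO) embryos treated with compound or DMSO and heat-treated to induce transgene expression. Lysates examined by Western blot with anti-AML1 antibody for AML1-ETO, and also probed for Hsp70. Akt used as loading reference. Controls were heat-treated wild-type embryos and unheated transgenic embryos.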

Danio rerio [4] = species: Danio rerio; experiment: Inhibition of heat-induced AML1-ETO protein expression in heterozygous transgenic zebrafish embryo at 0.5 uM by Western blot analysis; type: functional, organism-based; procedure, shortened: as §2
Danio rerio [5] = species: Danio rerio; conditions: 40 uM
Danio rerio [6] = species: Danio rerio; conditions: 40 uM; remark: listed apart in the source
Danio rerio [7] = species: Danio rerio; conditions: 40 uM; remark: listed apart in the source
Danio rerio [8] = species: Danio rerio; conditions: 40 uM; remark: listed apart in the source
Danio rerio [9] = species: Danio rerio; experiment: Inhibition of heat-induced AML1-ETO protein expression in heterozygous transgenic zebrafish embryo by Western blot analysis; type: functional, organism-based; procedure, shortened: as §1
[10] = target: Glycogen synthase kinase 3 beta (Danio rerio) (UniProt Q9YH60); experiment: Inhibition of GSK-3-beta-mediated activation of […] signaling in heat-stimulated heterozygous transgenic zebrafish embryo assessed as down-regulation of gata1 gene expression at 0.5 uM by in-situ hybridization analysis
Procedure, shortened: (§3)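 Heterozygous Tg(hsp:AML1-ETO) embryos exposed to the GSK-3β inhibitor from 14 hpf, after gastrulation, then given a mild heat treatment (37 °C, 1 h) or none. DMSO vehicle control. In situ hybridization for gata1 or mpo. Scored as numbers of embryos showing gata1 downregulation or mpo upregulation.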

[11] = target: Glycogen synthase kinase 3 beta (Danio rerio) (UniProt Q9YH60); experiment: Inhibition of GSK-3-beta-mediated activation of […] signaling in heat-stimulated heterozygous transgenic zebrafish embryo assessed as upregulation of MPO gene expression at 0.5 uM by in-situ hybridization analysis; procedure, shortened: as §3
[12] = target: Glycogen synthase kinase 3 beta (Danio rerio) (UniProt Q9YH60); experiment: Inhibition of GSK-3-beta-mediated activation of […] signaling in heterozygous transgenic zebrafish embryo assessed as effect on gata1 gene expression at 0.5 uM by in-situ hybridization analysis; procedure, shortened: as §3
[13] = target: Glycogen synthase kinase 3 beta (Danio rerio) (UniProt Q9YH60); experiment: Inhibition of GSK-3-beta-mediated activation of […] signaling in heterozygous transgenic zebrafish embryo assessed as effect on MPO gene expression at 0.5 uM by in-situ hybridization analysis; procedure, shortened: as §3
Danio rerio [14] = species: Danio rerio; experiment: Effect on gross morphology of heterozygous transgenic zebrafish embryo at 0.5 uM; type: ADME, organism-based; conditions: in vivo
Danio rerio [15] = species: Danio rerio; experiment: Inhibition of heat-induced AML1-ETO protein expression in heterozygous transgenic zebrafish embryo at 0.15 uM by Western blot analysis; type: functional, organism-based; procedure, shortened: as §1
Danio rerio [16] = species: Danio rerio; experiment: Effect on gata1 gene expression in wild type zebrafish embryo at 20 uM treated 14 hrs post fertilization by in-situ hybridization analysis; type: functional, organism-based
Danio rerio [17] = species: Danio rerio; experiment: Effect on scl gene expression in wild type zebrafish embryo at 20 uM treated 14 hrs post fertilization by in-situ hybridization analysis; type: functional, organism-based
Danio rerio [18] = species: Danio rerio; experiment: Effect on MPO gene expression in wild type zebrafish embryo at 20 uM treated 14 hrs post fertilization by in-situ hybridization analysis; type: functional, organism-based
Danio rerio [19] = species: Danio rerio; experiment: Effect on l-plastin gene expression in wild type zebrafish embryo at 20 uM treated 14 hrs post fertilization by in-situ hybridization analysis; type: functional, organism-based
Danio rerio [20] = species: Danio rerio; experiment: Induction of MPO-positive granulocytic cell accumulation in heat-stimulated heterozygous transgenic zebrafish embryo; type: functional, organism-based
Danio rerio [21] = species: Danio rerio; experiment: Induction of AML1-ETO protein translation in 37 degC heat-stimulated heterozygous transgenic zebrafish assessed as phenotype appearance after 1 hr by in-situ hybridization analysis; type: functional, organism-based
Danio rerio [22] = species: Danio rerio; experiment: Downregulation of gata1 gene expression in 39 to 40 degC heat-stimulated heterozygous transgenic zebrafish embryo after 1 hr by in-situ hybridization analysis; type: functional, organism-based
Danio rerio [23] = species: Danio rerio; experiment: Upregulation of MPO gene expression in 39 to 40 degC heat-stimulated heterozygous transgenic zebrafish embryo after 1 hr by in-situ hybridization analysis; type: functional, organism-based
Danio rerio [24] = species: Danio rerio; experiment: Induction of AML1-ETO protein translation in 39 to 40 degC heat-stimulated heterozygous transgenic zebrafish assessed as phenotype appearance after 1 hr by in-situ hybridization analysis; type: functional, organism-based
Danio rerio [25] = species: Danio rerio; experiment: Inhibition of COX2-mediated decrease in gata1 expression in heat-stimulated heterozygous transgenic zebrafish embryo assessed as restoration of gata1 level at 20 uM by in-situ hybridization analysis
Procedure, shortened: (§4)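 Heterozygous Tg(hsp:AML1-ETO) embryos from homozygous × wild-type crosses. Compound added in DMSO 1 h before heat treatment at 39−40 °C for 1 h at 16−18 hpf. Embryos fixed 90 min after heat treatment, then whole-mount in situ hybridization for gata1 in posterior blood islands. Scored as counts of embryos showing the phenotype. DMSO vehicle control; unheated transgenic embryos for comparison.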

Danio rerio [26] = species: Danio rerio; experiment: Inhibition of COX2-mediated decrease in gata1 expression in heterozygous transgenic zebrafish embryo assessed as restoration of gata1 level at 20 uM by in-situ hybridization analysis; procedure, shortened: as §4
Danio rerio [27] = species: Danio rerio; experiment: Inhibition of COX2 in heat-stimulated heterozygous transgenic zebrafish embryo assessed as MPO-positive granulocytic cell accumulation at 20 uM by in situ hybridization analysis
Procedure, shortened: (§5)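 Heterozygous Tg(hsp:AML1-ETO) embryos given heat treatment at 39−40 °C for 1 h at 16−18 hpf. Compound added in DMSO right at the end of heat treatment, with or without PGE2 (20 μM). Embryos fixed at 36−40 hpf for mpo in situ hybridization of granulocytic cells. Scored as counts of embryos showing the phenotype; unheated transgenic embryos also tested.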

Danio rerio [28] = species: Danio rerio; experiment: Inhibition of COX2 in heterozygous transgenic zebrafish embryo assessed as MPO-positive granulocytic cell accumulation at 20 uM by in situ hybridization analysis; procedure, shortened: as §5
Danio rerio [29] = species: Danio rerio; experiment: Inhibition of COX2 in heat-stimulated heterozygous transgenic zebrafish embryo assessed as MPO-positive granulocytic cell accumulation at 20 uM by in situ hybridization analysis in presence of PGE2; procedure, shortened: as §5
Danio rerio [30] = species: Danio rerio; experiment: Inhibition of COX2-mediated decrease in gata1 expression in heat-stimulated heterozygous transgenic zebrafish embryo assessed as restoration of gata1 level at 25 uM by in-situ hybridization analysis; procedure, shortened: as §4
Danio rerio [31] = species: Danio rerio; experiment: Inhibition of COX2-mediated decrease in gata1 expression in heterozygous transgenic zebrafish embryo assessed as restoration of gata1 level at 25 uM by in-situ hybridization analysis; procedure, shortened: as §4
Danio rerio [32] = species: Danio rerio; experiment: Inhibition of COX2 in heat-stimulated heterozygous transgenic zebrafish embryo assessed as MPO-positive granulocytic cell accumulation at 25 uM by in situ hybridization analysis; procedure, shortened: as §5
Danio rerio [33] = species: Danio rerio; experiment: Inhibition of COX2 in heterozygous transgenic zebrafish embryo assessed as MPO-positive granulocytic cell accumulation at 25 uM by in situ hybridization analysis; procedure, shortened: as §5
Danio rerio [34] = species: Danio rerio; experiment: Inhibition of COX2 in heat-stimulated heterozygous transgenic zebrafish embryo assessed as MPO-positive granulocytic cell accumulation at 25 uM by in situ hybridization analysis in presence of PGE2; procedure, shortened: as §5

Glycogen synthase kinase 3 beta (Danio rerio), sequence (Q9YH60 as listed by the source): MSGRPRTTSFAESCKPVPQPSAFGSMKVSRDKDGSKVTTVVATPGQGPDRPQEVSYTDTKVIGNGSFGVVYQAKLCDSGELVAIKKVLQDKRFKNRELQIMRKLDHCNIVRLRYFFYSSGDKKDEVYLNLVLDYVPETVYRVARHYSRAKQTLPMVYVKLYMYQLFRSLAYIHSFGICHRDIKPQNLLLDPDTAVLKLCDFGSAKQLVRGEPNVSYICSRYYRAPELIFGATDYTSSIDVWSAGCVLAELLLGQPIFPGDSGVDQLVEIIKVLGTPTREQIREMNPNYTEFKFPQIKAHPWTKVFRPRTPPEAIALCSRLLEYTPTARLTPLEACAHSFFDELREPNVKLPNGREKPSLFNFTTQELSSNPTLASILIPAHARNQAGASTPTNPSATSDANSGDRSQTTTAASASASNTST

C[C@@H]1C[C@@H]([C@H](O)CC2CC(=O)NC(=O)C2)C(=O)[C@@H](C)C1
Imax (Danio rerio [1]): Active
inhibition (Danio rerio [2]): Active

CS(=O)(=O)Nc1ccc([N+](=O)[O-])cc1Oc1ccccc1
inhibition (Danio rerio [3]): inactive
inhibition (Danio rerio [4]): inactive
inhibition (Danio rerio [5]): inactive
inhibition (Danio rerio [6]): Active
inhibition (Danio rerio [7]): inactive
inhibition (Danio rerio [8]): inactive

Oc1ccc(Cl)cc1Cc1cc(Cl)ccc1O
inhibition of AML1-ETO protein expression (active/not active) (Danio rerio [9]): Active

O=C1Nc2cc(Br)ccc2/C1=C1/Nc2ccccc2/C1=N\O [6BIO]
inhibition [10]: Active
inhibition [11]: Active
inhibition [12]: Active
inhibition [13]: Active
Activity (Danio rerio [14]): Toxic

O=c1oc2ccccc2c(O)c1Cc1c(O)c2ccccc2oc1=O
inhibition of AML1-ETO protein expression (active/not active) (Danio rerio [9]): inactive

C=C(C)[C@H]1Cc2c(ccc3c2O[C@@H]2COc4cc(OC)c(OC)cc4[C@@H]2C3=O)O1
inhibition (Danio rerio [15]): Active
inhibition (Danio rerio [2]): Active

CCCCC[C@H](O)/C=C/[C@H]1[C@H](O)CC(=O)[C@@H]1C/C=C\CCCC(=O)O
Activity (Danio rerio [16]): inactive
Activity (Danio rerio [17]): inactive
Activity (Danio rerio [18]): inactive
Activity (Danio rerio [19]): inactive
Activity (Danio rerio [20]): Active
inhibition (Danio rerio [21]): Active
inhibition (Danio rerio [22]): inactive
inhibition (Danio rerio [23]): inactive
Activity (Danio rerio [24]): Active

COc1ccc2c(c1)O[C@@H]1COc3cc(OC)c(OC)cc3[C@@H]1C2=O
inhibition of AML1-ETO protein expression (active/not active) (Danio rerio [9]): Active

COc1ccc2c(c1)c(CC(=O)O)c(C)n2C(=O)c1ccc(Cl)cc1
inhibition (Danio rerio [25]): Active
inhibition (Danio rerio [26]): inactive
inhibition (Danio rerio [27]): Active
inhibition (Danio rerio [28]): inactive
inhibition (Danio rerio [29]): inactive

Oc1c(Cl)cc(Cl)cc1Sc1cc(Cl)cc(Cl)c1O
inhibition of AML1-ETO protein expression (active/not active) (Danio rerio [9]): Active

CS(=O)(=O)Nc1ccc([N+](=O)[O-])cc1OC1CCCCC1
inhibition (Danio rerio [30]): Active
inhibition (Danio rerio [31]): inactive
inhibition (Danio rerio [32]): Active
inhibition (Danio rerio [33]): inactive
inhibition (Danio rerio [34]): inactive

CC(/C=C/C(=O)NO)=C\[C@@H](C)C(=O)c1ccc(N(C)C)cc1
inhibition (Danio rerio [3]): inactive
inhibition (Danio rerio [4]): inactive
